This is a sample that favours compounds with a hit; in the whole collection about 3.5% have one here.
MrgX1 ag: agonists of human MrgX1 receptor. B-score at 10 µM. 310,000 tested, 0.44% active. MrgX1-HEK293 cells, Fluo-4 calcium fluorescence, agonist mode; hits give high values. Q96LB2. AID 588627;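 active means calcium response B-score plate-corrected fluorescence ratio at least 3 library SD, with starting fluorescence B-score inside 5 SD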
Target sequence (Q96LB2 whole entry, looked up): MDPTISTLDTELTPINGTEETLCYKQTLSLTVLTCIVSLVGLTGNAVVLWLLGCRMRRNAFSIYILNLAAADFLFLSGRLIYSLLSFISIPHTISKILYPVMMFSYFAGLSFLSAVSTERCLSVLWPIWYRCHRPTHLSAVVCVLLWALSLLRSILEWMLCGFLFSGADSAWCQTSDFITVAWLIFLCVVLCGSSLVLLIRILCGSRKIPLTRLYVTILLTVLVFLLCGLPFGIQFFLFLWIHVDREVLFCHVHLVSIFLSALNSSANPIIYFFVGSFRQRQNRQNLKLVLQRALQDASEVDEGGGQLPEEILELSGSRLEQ
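System: HEK293 cells stably expressing human MrgX1 receptor; Dosing: test compound in the initial addition of three; Schedule: overnight plating, then 30 min 37 °C plus 30 min room-temperature dye loading; Detection: kinetic calcium dye fluorescence, Fluo-4 NW; Controls: per-plate positive and negative controls for Z′ factor.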
MrgX1 antagonist: blocks BAM8-22 activation of human MrgX1 receptor; MRGX1-HEK293 calcium flux, Fluo-4, BAM8-22 antagonism; hits give low values; B-score at 10 µM; 310,000 tested, 1.3% active; AID 588676;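 active means calcium-response B-score plate-corrected more than 3 library SD below zero, starting fluorescence within 5 deviations, no agonist response on first addition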;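 further: peak minus trough fluorescence over baseline after final BAM8-22 challenge near maximal dose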
RGS4 block: human RGS4 inhibition. P49798. HEK293 M3R/RGS4 inducible, Fluo-4 calcium flux; hits give high values; triggered by carbachol at its EC20. B-score at 10 µM. 310,000 tested, 0.45% active. AID 463165;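 active means B-score, a plate-corrected calcium signal, over three deviations above library mean, with baseline fluorescence within five deviations of library mean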;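 further: RGS4 expression induced by doxycycline in cells with stable M3 receptor; B-score is computed from the integrated fluorescence ratio over baseline after carbachol; higher B-score means a larger calcium signal and so more RGS4 inhibition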
Target sequence (P49798 whole entry, looked up): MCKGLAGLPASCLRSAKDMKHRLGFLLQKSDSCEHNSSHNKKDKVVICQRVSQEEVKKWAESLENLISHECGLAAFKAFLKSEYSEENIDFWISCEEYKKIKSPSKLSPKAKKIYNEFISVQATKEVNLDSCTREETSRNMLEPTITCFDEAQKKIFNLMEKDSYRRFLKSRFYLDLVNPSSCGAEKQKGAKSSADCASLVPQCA
RGS4 pot: RGS4 potentiation or activation | B-score at 10 µM | 310,000 tested, 0.92% active | AID 463111 | HEK293 M3R/inducible RGS4, carbachol calcium flux Fluo4; hits give low values;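 active means B-score of the integrated calcium signal more than 4 SD below the library mean, with starting fluorescence not abnormally high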;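 further: negative B-score means reduced calcium response which marks RGS4 activation or potentiation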
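Also added: carbachol at ECmax as muscarinic agonist stimulus; Assay system: HEK293 cells with stable M3R and inducible RGS4; Timing: overnight RGS4 induction, 30 min dye load 37 °C, 20 min compound RT; Measured by: Fluo4-AM (2 µM) calcium-flux fluorescence, kinetic read.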
MrgX1 allo act: allosterically activates human MrgX1 receptor signaling; B-score at 10 µM; 310,000 tested, 0.63% active; Q96LB2; MrgX1-HEK293, Fluo-4 calcium flux, FDSS; hits give high values;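 active means plate-corrected calcium response at least 3 library SD above typical, normal starting fluorescence, not activating the receptor alone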;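 further: compound read alongside a low EC10 to EC30 dose of BAM8-22 agonist; peak minus trough fluorescence over baseline measured at the second addition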
MrgX1 antag conf: human MrgX1 receptor antagonism, re-confirmation screen | shares compounds with MrgX1 antagonist | AID 602420 | remaining BAM8-22 calcium response % of control (hits give low values), % at 10 µM | 2,300 tested, 19% active | MrgX1-HEK293, BAM8-22 calcium flux, Fluo-4; hits give low values;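 active means remaining agonist calcium response no higher than 100% minus 3 SD of agonist-only control wells, with starting fluorescence near control levels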;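 further: agonist BAM8-22 given at a near maximal EC90 to ECmax level; peak minus minimum fluorescence divided by baseline after agonist addition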
HEK293 Ca flux: MrgX1 antagonist counter-screen hit in parental HEK293 cells. shares compounds with MrgX1 antagonist. Fluo-4 calcium fluorescence, FDSS. fluorescence ratio F(max-min)/F0 at 10 µM. 4,000 tested, 2% active;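 active means duplicate-averaged calcium fluorescence ratio at least three times the standard deviation of buffer wells, a nonspecific response in parental cells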
HEK293 Ca counter: counter-screen for MrgX1 allosteric activators: effect in parental HEK293 cells; parental HEK293 calcium flux, Fluo-4 fluorescence ratio; hits give high values; shares compounds with MrgX1 antagonist; fluorescence ratio F(max-min)/F0 at 10 µM; 4,000 tested, 0.4% active;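 active means calcium fluorescence ratio, averaged over duplicates, at least 3 SD of the buffer-well ratio, meaning a nonspecific response in receptor-free cells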;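 further: untransfected parental HEK293 lacking MrgX1 used as counterscreen for MrgX1 allosteric activators; fluorescence change taken during the second addition on a kinetic imager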
HEK293 Ca cntr2: activity in parental HEK293 cells lacking MrgX1 receptor; shares compounds with MrgX1 antagonist; Fluo-4 calcium fluorescence (FDSS); hits give high values; AID 624115; 4,000 tested, 8.7% active; fluorescence ratio F(max-min)/F0 at 10 µM;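 active means calcium fluorescence ratio at least three times the spread of buffer wells, meaning a non-specific response in parental cells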
An asterisk follows results filed as active; i = inactive; · = not tested or not shown.

SMILES | MrgX1 ag | MrgX1 antagonist | RGS4 block | RGS4 pot | MrgX1 allo act | MrgX1 antag conf | HEK293 Ca flux | HEK293 Ca counter | HEK293 Ca cntr2
COc1ccc(OCc2nn[nH]n2)cc1 | i | i | i | i | i | · | · | · | ·
S=C(NCc1cccnc1)Nc1cc(Cl)cc(Cl)c1 | i | -5.1* | i | i | i | 72%* | i | i | 58*
O=C(CCCCCNC(=O)N1CCn2c1nc1ccccc12)NCc1ccccc1Cl | i | i | i | i | i | · | · | · | ·
O=C(CNC(=O)c1ccc(Br)o1)NCc1ccc(Cl)cc1Cl | i | -4.8* | i | i | i | i | i | i | i
Cc1ccc2c(c1)N(C(=O)CCC(=O)NCCCN1CCN(C)CC1)CCO2 | i | -8.7* | i | i | i | i | i | i | i
COc1ccc(C(=O)N/C(=C\c2ccc3c(c2)OCO3)C(=O)N2CCOCC2)cc1 | i | i | i | i | i | · | · | · | ·
O=C(c1ccco1)N1CCN(Cc2nc3ccccc3c(=O)n2-c2ccc(F)cc2)CC1 | i | i | i | i | i | · | · | · | ·
CCOC(=O)N/C(N)=N/c1nc2ccccc2s1 | i | -7.7* | i | i | i | i | i | i | i
N#Cc1cc(-c2ccccc2)nnc1Sc1ccc(F)cc1 | i | i | i | i | i | · | · | · | ·
O=C1Nc2ccccc2C1=Nc1cccc([N+](=O)[O-])c1 | i | i | i | i | i | · | · | · | ·
CCCCn1c(SCC(=O)Nc2cccc(OC)c2)nc2ccc(N3CCOCC3)cc2c1=O | i | -5.2* | i | i | i | i | i | i | i
O=C1c2ccccc2OC2(C=Cc3ccccc3O2)N1Cc1ccccc1 (stereo not drawn) | i | -5* | i | i | i | i | i | i | i
COc1ccc(/C=N/Nc2cc(C)nc3ccc(Br)cc23)cc1 | i | i | i | i | i | · | · | · | ·
N#C/C(=C\c1cc2c(cc1Br)OCO2)c1ccc(C(=O)O)cc1 | i | i | i | i | i | · | · | · | ·
COc1ccc(S(=O)(=O)N(C)c2ccc(C(=O)Nc3ccccc3C(=O)N3CCOCC3)cc2)cc1OC | i | i | i | i | i | · | · | · | ·
Nc1nnnn1/N=C/C(Br)=C/c1ccccc1 | i | -5.1* | i | i | i | i | i | i | i
Cc1ccc(/C=C2\SC(=S)N(c3cccnc3)C2=O)o1 | i | i | i | i | i | · | · | · | ·
Cc1ccc(N(CCC#N)C(=O)COC(=O)c2ccccc2SCC(=O)N2CCCC2)cc1 | i | i | i | i | i | · | · | · | ·
COC(=O)CCc1c(C)c(C(=O)c2cc(F)c(F)c(F)c2F)c2ccccn12 | i | i | i | i | i | · | · | · | ·
O=C(Cn1c(C(F)(F)F)nc2ccccc21)Nc1ccccc1C(=O)O | i | -5.8* | i | i | i | i | i | i | i
COC(=O)c1ccc(NC(=O)CSc2ccccc2)cc1 | i | -5.9* | i | i | i | i | i | i | i
COc1ccc(CNC(=O)COc2cc3c(c4oc(=O)cc(C)c24)CCC(C)(C)O3)cc1OC | i | -4.7* | i | i | i | i | i | i | i
O=C(NC(=S)NCCN1CCOCC1)c1ccccc1Cl | i | -4.9* | i | i | i | i | i | i | i
CSc1nc(SCC(=O)O)c2sc3nc(-c4ccccc4)c4c(c3c2n1)CCC4 | · | · | i | i | · | · | · | · | ·
CC12CCC(=O)N1C(C(=O)Nc1nc3ccc(S(C)(=O)=O)cc3s1)CS2 (stereo not drawn) | i | i | i | i | i | · | · | · | ·
SMILES | MrgX1 ag | MrgX1 antagonist | RGS4 block | RGS4 pot | MrgX1 allo act | MrgX1 antag conf | HEK293 Ca flux | HEK293 Ca counter | HEK293 Ca cntr2
COc1ccc(NC(=O)CSc2ccccc2)c(OC)c1 | i | -9.1* | i | i | i | i | i | i | i
OCC[C@@H]1C[C@H](O)[C@@H](O)[C@]2(OCc3ccccc32)O1 | i | i | i | i | i | · | · | · | ·
FC(F)(F)c1cc(N2CCN(Cc3ccccc3)CC2)c2ccccc2n1 | i | i | i | i | i | · | · | · | ·
COCCOC(=O)c1c(C)n(C)c2ccc(OC(=O)c3ccccc3F)cc12 | i | i | i | i | i | · | · | · | ·
COc1ccc(NC(=S)N2CCN(C(=O)c3ccco3)CC2)cc1OC | i | i | i | i | i | · | · | · | ·
CCc1cccc(C)c1NC(=O)COC(=O)c1cc([N+](=O)[O-])ccc1N1CCOCC1 | i | i | i | i | i | · | · | · | ·
Cc1ccc2[nH]c3c(NCc4ccccc4)ncnc3c2c1 | i | -7.4* | i | i | i | i | i | i | i
Cn1cccc1-c1nc2ccccc2[nH]1 | i | i | i | i | i | · | · | · | ·
COCC(=O)n1nc(-c2ccc(Cl)cc2)nc1NCc1ccc(F)cc1 | i | -4.9* | i | i | i | 81%* | i | i | i
CCOC(=O)CSc1ncnc2c1c(-c1ccccc1)cn2-c1ccc(OC)cc1 | i | -5.8* | i | i | i | 71%* | i | i | i
COc1ccccc1CNS(=O)(=O)c1ccc2c(c1)CC(C)N2C(=O)C1CCC1 (stereo not drawn) | i | i | i | i | i | · | · | · | ·
CC(=O)C1=C(c2ccccc2)NC(=O)NC1c1ccccc1 (stereo not drawn) | i | i | i | i | i | · | · | · | ·
CCCOCC1CC(CCc2nc(=S)[nH][nH]2)C(=O)O1 (stereo not drawn) | i | -5.3* | i | i | i | i | i | i | i
COC(=O)CCc1c(C)c(C(=O)c2ccc(F)cc2)c2ccccn12 | i | -5.7* | i | i | i | i | i | i | i

Bioassay records as filed in PubChem.
